ATG4B inhibitor = ATG4B protease inhibitors, primary screen, biochemical, fluorescence, uHTS; Cysteine protease ATG4B (Homo sapiens), Q9Y4P1; ATG4B cleavage of LC3-PLA2, NBD-HPC fluorescence, 1 h; inhibition, % at 8.33 µM; 340,000 compounds, 0.51% hits
Rpn11 block = Rpn11 (PSMD14) deubiquitinase inhibitors, primary screen, biochemical, fluorescence polarization, uHTS. 26S proteasome non-ATPase regulatory subunit 14 (Homo sapiens), O00487. human 26S proteasome, Ub4-pepOG fluorescence polarization; 20S core pre-blocked with epoxomicin. inhibition, % at 20 µM. 360,000 compounds, 0.59% hits. AID 588493, 2011;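 active means inhibition at 20 µM, scaled to each plate's controls, above about 33%, limit read from the data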
TPT1 inhibitor = Candida albicans TPT1 enzyme inhibitors, primary screen, biochemical, fluorescence polarization; inhibition, % at 5 µM; tRNA 2'-phosphotransferase TPT1 (Candida albicans SC5314); AID 1962, 2009; recombinant caTPT1, FP RNA substrate dephosphorylation; 300,000 compounds, 0.81% hits;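 active means inhibition above the mean of all tested compounds plus 3 SD, set per screening campaign, cut at about 24% in these data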;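 further: plate controls were DMSO alone for no effect and ferristatin control at 100 nM for full effect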
CSN inh = inhibitors of CSN-mediated cullin deneddylation, primary screen, biochemical, fluorescence polarization, uHTS; COP9 signalosome complex subunit 5 (Homo sapiens), Q92905; inhibition, % at 12.5 µM; 360,000 compounds, 0.38% hits; Purified CSN, SCF-Nedd8-OG deneddylation; AID 651999, 2013;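 active means pattern-corrected inhibition above about 35%, with an unprinted fluorescence ratio check between 0.5 and 1.5, limit read from the data, passing the limit was not always enough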;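 further: 0% = enzyme with substrate and 100% = substrate without enzyme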
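Assay system: Purified human Csn5 enzyme expressed in HEK293T cells | Amount: Enzyme 0.24 nM | Measured by: Fluorescence polarization readout | Medium: Tris/NaCl/DTT buffer, pH 7.5 | Compound dosing: One concentration, 12.5 µM, 0.25% DMSO | Times: 90 min incubation of compound, enzyme and substrate at room temperature | Control set: no-enzyme wells high, enzyme-with-substrate wells low | Read-out: % inhibition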
SENP1 FRET inh = human SENP1 catalytic domain inhibitors, primary screen, biochemical, FRET, uHTS; 360,000 compounds, 0.21% hits; Sentrin-specific protease 1 (Homo sapiens), Q9P0U3; inhibition, % at 10 µM; recombinant SENP1 catalytic domain, CyPet-SUMO1-YPet FRET cleavage;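 active means inhibition at least 30% at 10 µM, raw YFP signal under a set limit, fluorescence ratio 0.5 to 1.5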;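 further: 0% = enzyme with DMSO and 100% = no enzyme wells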
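Material – human SENP1 catalytic domain · Input – SENP1 enzyme, 20 pM final · Compound dosing – single concentration of 10 µM compound, 0.5% DMSO final · Timing – enzyme reaction for 50 min at room temperature, dark · Measured by – FRET fluorescence in CFP and YFP emission channels · Control set – no-enzyme wells low, DMSO-plus-enzyme wells high control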
HNF4A DNA FP = change in binding of human HNF4A to DNA, primary screen, biochemical, fluorescence polarization, FITC-DNA | 1 h | activity change, % at 10 µM | 360,000 compounds, 0.3% hits | AID 1224865, 2016; in the data active means activity change above about 30%, passing the limit was not always enough
ATG4B conf = ATG4B protease inhibitors, retest, confirmation, biochemical, fluorescence, single concentration. inhibition, % at 8.33 µM. shares compounds with ATG4B inhibitor. ATG4B protease fluorescent substrate cleavage assay. AID 504757, 2011. 320 compounds, 92% hits; in the data active means inhibition above about 39%
PLA2 counter = PLA2 enzyme inhibition, counter-screen for ATG4B inhibitor project, biochemical, single concentration, uHTS hits; inhibition, % at 8.33 µM; purified PLA2, NBD-C6-HPC fluorescence, 45 min; shares compounds with ATG4B inhibitor; 1,600 compounds, 66% hits; AID 588402, 2011; in the data active means inhibition above about 50%
Target sequence (P04054 whole entry, looked up): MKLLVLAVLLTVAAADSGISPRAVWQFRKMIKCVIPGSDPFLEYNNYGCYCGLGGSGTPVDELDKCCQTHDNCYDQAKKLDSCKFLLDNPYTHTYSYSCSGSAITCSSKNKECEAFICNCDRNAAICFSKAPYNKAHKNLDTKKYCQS
Rpn11 confirm = Rpn11 (PSMD14) deubiquitinase inhibitors, confirmation, biochemical, fluorescence polarization, single concentration; shares compounds with Rpn11 block; purified human 26S proteasome, Ub4-pepOG fluorescence polarization; proteasome pretreated with epoxomicin; inhibition, % at 20 µM; 1,900 compounds, 29% hits; AID 602318, 2012
MMP-2 counter-1 = MMP-2 enzyme inhibition, confirmation, counter-screen for RPN11 inhibitor project, biochemical, fluorescence, single concentration. shares compounds with Rpn11 block. recombinant MMP-2, FRET peptide cleavage fluorescence. inhibition, % at 20 µM. 1,900 compounds, 4% hits;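 further: human MMP-2 activated beforehand with APMA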
Thrombin inh = bovine thrombin protease inhibition, confirmation, counter-screen for Rpn11 inhibitor project, biochemical, fluorescence polarization, single concentration. 1,900 compounds, 13% hits. inhibition, % at 20 µM. AID 602333, 2012. bovine thrombin cleavage of Ub4-pepOG. shares compounds with Rpn11 block;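 active means mean inhibition at least 40% at 20 µM, or signal 3 deviations below plate average, so some actives read negative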;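 further: plate controls were thrombin with DMSO for no effect and buffer wells lacking thrombin for full effect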
Target sequence (P00735 whole entry, looked up): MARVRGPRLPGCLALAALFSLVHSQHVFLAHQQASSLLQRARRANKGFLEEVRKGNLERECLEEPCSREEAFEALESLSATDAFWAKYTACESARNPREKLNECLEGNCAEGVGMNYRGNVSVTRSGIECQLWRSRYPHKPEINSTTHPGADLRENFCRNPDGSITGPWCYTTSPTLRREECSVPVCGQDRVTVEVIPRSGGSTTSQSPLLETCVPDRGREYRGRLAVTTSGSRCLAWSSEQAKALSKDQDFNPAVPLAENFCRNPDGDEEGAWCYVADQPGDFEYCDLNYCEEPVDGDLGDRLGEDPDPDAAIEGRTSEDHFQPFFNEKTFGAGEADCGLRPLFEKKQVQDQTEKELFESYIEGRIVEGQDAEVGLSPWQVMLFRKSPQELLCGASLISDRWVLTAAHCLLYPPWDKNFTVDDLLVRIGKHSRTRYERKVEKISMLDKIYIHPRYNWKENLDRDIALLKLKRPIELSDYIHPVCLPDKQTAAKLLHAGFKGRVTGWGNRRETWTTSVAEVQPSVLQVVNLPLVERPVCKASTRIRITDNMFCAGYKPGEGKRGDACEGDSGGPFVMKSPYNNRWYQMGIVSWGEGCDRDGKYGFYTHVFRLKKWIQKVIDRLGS
CSN deneddyl val = Csn5 deneddylation inhibitors, confirmation, biochemical, fluorescence polarization, single concentration, SCF-Nedd8OG substrate | shares compounds with CSN inh | Csn5 deneddylation of SCF-Nedd8OG, 90 min | inhibition, % at 16.6 µM | 540 compounds, 62% hits | AID 720654, 2013; in the data active means inhibition above about 50%;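 further: 0% = DMSO with enzyme and 100% = no enzyme wells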
MMP-2 counter-2 = MMP-2 protease inhibition counter-screen, confirmation, counter-screen for CSN deneddylation inhibitor project, biochemical, fluorescence, single concentration. 540 compounds, 33% hits. recombinant MMP-2, FRET substrate fluorescence, 60 min. shares compounds with CSN inh. AID 720655, 2013. inhibition, % at 16.6 µM;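 active means corrected plate-normalized z-score of 5 or more, or -5 or less, or inhibition of 15% or more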;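 further: plate controls were DMSO wells with enzyme for no effect and buffer wells lacking MMP-2 for full effect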
Thrombin counter = counter-screen for CSN deneddylation inhibitors: bovine thrombin inhibition; shares compounds with CSN inh; inhibition, % at 16.6 µM; bovine thrombin cleavage of Ub4-pepOG, fluorescence polarization; 540 compounds, 49% hits; AID 720656;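 active means inhibition at or above a set limit, with a fluorescence interference ratio between 0.5 and a set maximum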
Active calls of the source: *; . = no result given; + = active, no number; ! = a repeat was not active. Compounds with a hit are over-represented: about 2% of the library has one in this group of screens. Unless noted, no stated cut-off is given here; in the data, active means inhibition above about 40%; inactive means the rest.

SMILES | ATG4B inhibitor | Rpn11 block | TPT1 inhibitor | CSN inh | SENP1 FRET inh | HNF4A DNA FP | Rpn11 confirm | MMP-2 counter-1 | Thrombin inh | others
O=C(CN1CCCN(S(=O)(=O)c2ccc(F)cc2)CC1)Nc1cccc(F)c1 | -3.7 | 0.3 | -0.9 | 4.0 | -2.5 | -0.9 | . | . | .
Cc1cc2nc(CS)[nH]c2cc1C | -2.2 | 49.9* | 6.0 | 5.9 | -26.0 | 34.8 | 52.5* | 13.9 | 0.9
CCOC(=O)c1c(-c2ccc(C)cc2)csc1/N=C/N(C)C | -5.4 | 7.5 | 1.8 | 3.3 | 2.1 | -0.1 | . | . | .
CC(NC(=O)C1CCN(C(=O)c2cccs2)CC1)c1ccc(S(N)(=O)=O)cc1 (stereo not given) | -60.4 | 66.9* | . | 101.5* | -1.4 | 30.9 | 62.7* | -116.9 | -8.1
COc1ccc(-n2nnc3c(=O)n(CC(=O)Nc4ccc5c(c4)OCCO5)cnc32)cc1OC | 3.1 | 43.8* | 3.1 | 9.1 | -2.0 | -0.9 | 17.0 | -25.2 | 6.9
Cc1ccc(CNC(=O)c2cc3c(=O)n4ccccc4nc3n(Cc3ccco3)c2=N)cc1 | -2.1 | 19.7 | 0.7 | 14.2 | -21.4 | -9.7 | . | . | .
CCOc1cc(/C=C2\NC(=S)N(c3c(C)n(C)n(-c4ccccc4)c3=O)C2=O)ccc1O | -11.9 | 114.4* | 23.0 | 24.5 | -18.0 | 24.5 | 66.9* | 30.4 | 44.7*
Cc1ccc(C)c(SCC(=O)OC/C(O)=C(\C#N)c2nc3ccccc3[nH]2)c1 | 3.1 | 22.3 | . | 10.8 | -51.0 | 12.2 | . | . | .
COc1cccc(CNC(=O)CSc2nnc3c(n2)[nH]c2ccc(F)cc23)c1 | 3.1 | -1.5 | -1.3 | 0.9 | 2.0 | 0.6 | . | . | .
CCn1c(NC(=O)c2ccccc2F)c(-c2cccs2)c(=O)c2ccccc21 | -5.4 | -5.3 | 2.8 | -0.2 | -8.5 | -0.2 | . | . | .
CC(=O)c1cccc(NC(=O)c2cccc3c(-c4cccc(C(N)=O)c4)coc23)c1 | . | + | . | 22.0 | -1.4 | 1.0 | 30.6 | -25.4 | 56.8*
COc1cccc(C2=CC(c3ccccc3)n3nnnc3N2)c1 (stereo not given) | -13.7 | -22.6 | 0.8 | -0.1 | 25.3 | -4.3 | . | . | .
COC1=C(c2ccccc2)C(=O)c2ccccc2C1=O | -10.4 | -13.4 | 0.0 | 9.1 | 13.0 | -6.0 | . | . | .
COC(=O)c1cc(C)nc2c1C(=O)C(=O)C=C2N1CCOCC1 | 75.2* | 36.3 | -1.8 | 45.2* | 9.5 | 2.6 | . | . | . | ATG4B conf=31.9;PLA2 counter=-12.4;CSN deneddyl val=27.9;MMP-2 counter-2=1.8;Thrombin counter=-36.1
NC1=NC(=O)/C(=C/c2cn(CCC(=O)O)nc2-c2ccc(Cl)cc2)S1 | -2.9 | 43.0* | 15.9 | 4.6 | -0.7 | 3.9 | 46.4* | -2.8 | 32.5
COc1cccc(OC)c1C(=O)Nc1ccc(C(=O)NCc2ccccc2)cc1 | -3.6 | 0.9 | -3.5 | -2.7 | 0.3 | 6.9 | . | . | .
COc1ccc(CN(C)C(=O)[C@H]2O[C@@H](n3cnc4c(N)ncnc43)[C@H](O)[C@@H]2O)cc1OC | . | -2.8 | . | 6.2 | -1.1 | 0.1 | . | . | .
CCOC(=O)Cc1csc(NC(=O)c2ccc(Cl)nc2)n1 | -6.8 | 36.2* | 12.5 | 6.4 | -15.9 | 8.9 | 20.7 | -33.0 | -1.4
Cc1onc(-c2c(F)cccc2Cl)c1C(=O)OCC(=O)c1c[nH]c2ccccc12 | 5.8 | 57.7* | 2.4 | 0.5 | 1.4 | 3.0 | 20.0 | -28.2 | -11.3
O=C(O)CN1C(=O)/C(=C\c2cc(Br)ccc2OCc2ccccc2Cl)SC1=S | 49.8* | 2.2 | 2.5 | 37.8* | 6.4 | -1.5 | . | . | . | PLA2 counter=81.1*;CSN deneddyl val=25.8;MMP-2 counter-2=7.8;Thrombin counter=1.7
O=C1c2ccccc2C(=O)N1CC(O)Cn1nnc2ccccc21 (stereo not given) | -5.6 | 1.9 | -1.6 | 2.7 | 0.3 | -3.0 | . | . | .
CCc1nc2ccc(C(=O)NCc3ccc(OC)cc3)cn2c1N(CC)CCN(C)C | . | 3.2 | . | -0.2 | -42.9 | 1.5 | . | . | .
COc1ccc2nc(C)cc(SCC(=O)N/N=C/c3c(OC)ccc4ccccc34)c2c1 | 5.5 | 50.6* | -1.0 | 43.5* | -2.2 | 17.4 | 10.3 | -42.9 | 6.3
O=C(O)c1cc(-c2ccco2)nc2ccc(Br)cc12 | 77.7*! | 63.3*! | -11.7 | 41.8*! | 1.7 | -38.9 | . | . | . | ATG4B conf=65.1*;PLA2 counter=23.3;CSN deneddyl val=80.8*;MMP-2 counter-2=7.3;Thrombin counter=-5.6
CSc1nnc(-c2cccs2)n1-c1ccccc1 | 1.3 | -9.0 | 0.7 | -1.6 | 0.7 | 3.5 | . | . | .
O=C(N/N=C/c1cccnc1)c1cc2ccccc2o1 | -0.6 | -1.9 | -1.7 | -4.5 | 1.2 | 0.5 | . | . | .
